Source: ChEMBL document CHEMBL5303300, “EUbOPEN Chemogenomics Library - Multiplex” (2023)
Several values for one entry are separate records, joined by “and”; a condition that tells them apart may be missing. Equal values may be shown once.

Assays:
HEK-293T = assay: Multiplex assay against HEK293T; format: toxicity, cell-based; conditions: human, number of replicates 2
Procedure, shortened: (§1)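 Phenotypes for tubulin, mitochondrial mass and membrane permeability are expressed as per cents of healthy-nucleus cells. Cells were stained live at seeding with Hoechst33342, BioTracker Green Microtubule Cytoskeleton Dye, MitoTracker Red and Annexin V Alexa Fluor 680, then imaged after compound addition on a CQ1 microscope at 37°C and 5% CO2. Machine-learning gating in CellPathfinder separated Hoechst high-intensity objects from normal cells, divided normal cells by nuclear state (healthy, pyknosed, fragmented) and divided pyknosed cells into mitotic or apoptotic.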

U2OS = assay: Multiplex assay against U2OS; format: toxicity, cell-based; conditions: human, number of replicates 2; procedure, shortened: as §1
[1] = 24 h, 1 µM, compound concentration 1 uM
[2] = 24 h, 10 µM, compound concentration 10 uM
[3] = 48 h, 1 µM, compound concentration 1 uM
[4] = 48 h, 10 µM, compound concentration 10 uM
[5] = 12 h, 1 µM, compound concentration 1 uM
[6] = 12 h, 10 µM, compound concentration 10 uM

Cc1cc(-c2cnc(N)c3c(-c4ccc5scnc5c4)csc23)n(C)n1
Population Normal (%) (HEK-293T; [1]): 91% and 90%
Population Pyknosed Nuclei (%) (HEK-293T; [1]): 7%
Population Tubulin-Different-Phenotype (%) (HEK-293T; [1]): 38% and 39%
Total Cell Count (HEK-293T; [1]): 943 and 990
Population Apoptotic (%) (HEK-293T; [2]): 56% and 69%
Population Fragmented Nuclei (%) (HEK-293T; [2]): 6% and 3%
Population Healthy Nuclei (%) (HEK-293T; [2]): 79% and 82%
Population Hoechst High Intensity Objects (%) (HEK-293T; [2]): 17% and 13%
Population Membrane Permeable-Phenotype (%) (HEK-293T; [2]): 2% and 1%
Population Mitochondria Different-Phenotype (%) (HEK-293T; [2]): 65%
Population Mitotic Cells (%) (HEK-293T; [2]): 43% and 30%
Population Normal (%) (HEK-293T; [2]): 82% and 86%
Population Pyknosed Nuclei (%) (HEK-293T; [2]): 14%
Population Tubulin-Different-Phenotype (%) (HEK-293T; [2]): 94% and 92%
Total Cell Count (HEK-293T; [2]): 457 and 429
Population Apoptotic (%) (HEK-293T; [3]): 17% and 10%
Population Fragmented Nuclei (%) (HEK-293T; [3]): 14% and 9%
Population Healthy Nuclei (%) (HEK-293T; [3]): 83% and 86%
Population Hoechst High Intensity Objects (%) (HEK-293T; [3]): 9% and 10%
Population Membrane Permeable-Phenotype (%) (HEK-293T; [3]): 6% and 2%
Population Mitochondria Different-Phenotype (%) (HEK-293T; [3]): 0%
Population Mitotic Cells (%) (HEK-293T; [3]): 82% and 89%
Population Normal (%) (HEK-293T; [3]): 90% and 89%
Population Pyknosed Nuclei (%) (HEK-293T; [3]): 2% and 4%
Population Tubulin-Different-Phenotype (%) (HEK-293T; [3]): 19%
Total Cell Count (HEK-293T; [3]): 2410 and 2184
Population Apoptotic (%) (HEK-293T; [4]): 62% and 80%
Population Fragmented Nuclei (%) (HEK-293T; [4]): 9%
Population Healthy Nuclei (%) (HEK-293T; [4]): 85% and 84%
Population Hoechst High Intensity Objects (%) (HEK-293T; [4]): 17%
Population Membrane Permeable-Phenotype (%) (HEK-293T; [4]): 7% and 2%
Population Mitochondria Different-Phenotype (%) (HEK-293T; [4]): 24% and 30%
Population Mitotic Cells (%) (HEK-293T; [4]): 37% and 20%
Population Normal (%) (HEK-293T; [4]): 82%
Population Pyknosed Nuclei (%) (HEK-293T; [4]): 5%
Population Tubulin-Different-Phenotype (%) (HEK-293T; [4]): 89% and 92%
Total Cell Count (HEK-293T; [4]): 772 and 677
Population Apoptotic (%) (U2OS; [5]): 50% and 66%
Population Fragmented Nuclei (%) (U2OS; [5]): 8% and 7%
Population Healthy Nuclei (%) (U2OS; [5]): 86% and 83%
Population Hoechst High Intensity Objects (%) (U2OS; [5]): 0%
Population Membrane Permeable-Phenotype (%) (U2OS; [5]): 0% and 1%
Population Mitochondria Different-Phenotype (%) (U2OS; [5]): 0%
Population Mitotic Cells (%) (U2OS; [5]): 50% and 33%
Population Normal (%) (U2OS; [5]): 100%
Population Pyknosed Nuclei (%) (U2OS; [5]): 4% and 8%
Population Tubulin-Different-Phenotype (%) (U2OS; [5]): 75% and 76%
Total Cell Count (U2OS; [5]): 46 and 136
Population Apoptotic (%) (U2OS; [6]): 66% and 65%
Population Healthy Nuclei (%) (U2OS; [6]): 56% and 80%
Population Hoechst High Intensity Objects (%) (U2OS; [6]): 0%
Population Membrane Permeable-Phenotype (%) (U2OS; [6]): 8% and 11%
Population Mitochondria Different-Phenotype (%) (U2OS; [6]): 17% and 15%
Population Mitotic Cells (%) (U2OS; [6]): 33% and 34%
Population Normal (%) (U2OS; [6]): 100%
Population Pyknosed Nuclei (%) (U2OS; [6]): 24% and 13%
Population Tubulin-Different-Phenotype (%) (U2OS; [6]): 51% and 38%
Population Apoptotic (%) (U2OS; [1]): 50% and 55%
Population Fragmented Nuclei (%) (U2OS; [1]): 5% and 4%
Population Healthy Nuclei (%) (U2OS; [1]): 87% and 86%
Population Hoechst High Intensity Objects (%) (U2OS; [1]): 0%
Population Membrane Permeable-Phenotype (%) (U2OS; [1]): 0% and 1%
Population Mitochondria Different-Phenotype (%) (U2OS; [1]): 0%
Population Mitotic Cells (%) (U2OS; [1]): 50% and 44%
Population Normal (%) (U2OS; [1]): 100% and 99%
Population Pyknosed Nuclei (%) (U2OS; [1]): 7% and 8%
Population Tubulin-Different-Phenotype (%) (U2OS; [1]): 85% and 83%
Population Apoptotic (%) (U2OS; [2]): 76% and 84%
Population Healthy Nuclei (%) (U2OS; [2]): 56% and 80%
Population Hoechst High Intensity Objects (%) (U2OS; [2]): 1% and 0%
Population Membrane Permeable-Phenotype (%) (U2OS; [2]): 8% and 7%
Population Mitochondria Different-Phenotype (%) (U2OS; [2]): 29% and 19%
Population Mitotic Cells (%) (U2OS; [2]): 23% and 15%
Population Normal (%) (U2OS; [2]): 98% and 99%
Population Pyknosed Nuclei (%) (U2OS; [2]): 25% and 15%
Population Tubulin-Different-Phenotype (%) (U2OS; [2]): 42% and 36%
Population Apoptotic (%) (U2OS; [3]): 50% and 60%
Population Fragmented Nuclei (%) (U2OS; [3]): 1% and 5%
Population Healthy Nuclei (%) (U2OS; [3]): 90% and 86%
Population Hoechst High Intensity Objects (%) (U2OS; [3]): 0%
Population Membrane Permeable-Phenotype (%) (U2OS; [3]): 1%
Population Mitochondria Different-Phenotype (%) (U2OS; [3]): 1%
Population Mitotic Cells (%) (U2OS; [3]): 50% and 39%
Population Normal (%) (U2OS; [3]): 100%
Population Pyknosed Nuclei (%) (U2OS; [3]): 7%
Population Tubulin-Different-Phenotype (%) (U2OS; [3]): 81% and 83%
Population Apoptotic (%) (U2OS; [4]): 73% and 82%
Population Fragmented Nuclei (%) (U2OS; [4]): 12% and 5%
Population Healthy Nuclei (%) (U2OS; [4]): 52% and 78%
Population Hoechst High Intensity Objects (%) (U2OS; [4]): 2% and 0%
Population Membrane Permeable-Phenotype (%) (U2OS; [4]): 7%
Population Mitochondria Different-Phenotype (%) (U2OS; [4]): 19% and 13%
Population Mitotic Cells (%) (U2OS; [4]): 26% and 17%
Population Normal (%) (U2OS; [4]): 97% and 99%
Population Pyknosed Nuclei (%) (U2OS; [4]): 35% and 15%
Population Tubulin-Different-Phenotype (%) (U2OS; [4]): 41% and 33%
